Laboratory results: ChEMBL document CHEMBL2062492 (ACS Med Chem Lett, 2012)
Active and inactive are the calls of the source. No cut-off for these calls is given here.

Legend:
MDA-MB-231 = assay: Cytotoxicity against human MDA-MB-231 cells assessed as cell survival at 10^-7 M relative to vehicle-treated control; assay type: functional; settings: for viability at 0.1 µM: read-out: Survival
How it was run: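 MDA-MB-231 used as the ER-negative breast cancer line, tested at 10–7 M alongside MCF-7 cells. Read-out is survival ratio versus control.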

MCF7 [1] = assay: Growth inhibition of human MCF7 cells at 10^-6 M after 5 days relative to control; assay type: functional; settings: MCF7, 120 h, read-out: GI
How it was run: (§1)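 Cell survival assay on ER+ MCF-7 or T47D cells treated at fixed concentrations of 10–7 M and 10–6 M. 4-OHT-treated cells served as positive control. Growth inhibition is expressed as percent relative to survival.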

MCF7 [2] = assay: Metabolic stability in human MCF7 cells assessed as compound remaining by LC-MS/MS analysis; assay type: ADME, cell-based
MCF7 [3] = assay: Growth inhibition of human MCF7 cells at 10^-7 M after 5 days relative to control; assay type: functional; settings: MCF7, 120 h, read-out: GI; how it was run: as §1
T47D [4] = assay: Metabolic stability in human T47D cells assessed as compound remaining by LC-MS/MS analysis; assay type: ADME, cell-based
How it was run: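 Culture medium from MCF-7 or T47D cells incubated with prodrug was analysed for both intact prodrug and released 4-OHT. Results are reported as relative chromatographic peak areas (% of total for prodrug versus 4-OHT).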

MCF7 [5] = assay: Drug uptake in human MCF7 cells at 10^-6 M after 6 days by HPLC-MS/MS analysis; assay type: ADME, cell-based; settings: mcf7, 144 h, 1 µM
How it was run: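 Uptake is estimated indirectly. Drug remaining in the culture medium was measured after 6 days of incubation with MCF-7 cells.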

T47D [6] = assay: Cytotoxicity against human T47D cells after 5 days; assay type: functional, cell-based; settings: 120 h
MCF7 [7] = assay: Cytotoxicity against human MCF7 cells after 5 days; assay type: functional, cell-based; settings: MCF7, 120 h
[8] = Half life of the compound in human MCF7 cells at 10^-6 M by HPLC-MS/MS analysis; assay type: ADME, cell-based
T47D [9] = assay: Growth inhibition of human T47D cells at 10^-6 M after 5 days relative to control; assay type: functional; settings: 120 h, read-out: GI; how it was run: as §1
MCF7 [10] = assay: Ratio of 4-hydroxytamoxifen IC50 to compound IC50 for human MCF7 cells; assay type: functional
MCF7 [11] = assay: Ratio of tamoxifen IC50 to compound IC50 for human MCF7 cells; assay type: functional
T47D [12] = assay: Growth inhibition of human T47D cells at 10^-7 M after 5 days relative to control; assay type: functional; settings: 120 h, read-out: GI
How it was run: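 Cell survival assay in ER+ T47D breast cancer cells dependent on estrogen for growth. Compounds tested at 10–7 and 10–6 M, with 4-OHT as positive control. Read-out is % growth inhibition from survival relative to control.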

Row | SMILES | Activity (MDA-MB-231) | inhibition of growth at 1 µM (MCF7 [1]) [%] | Stability (MCF7 [2]) [%] | inhibition of growth at 0.1 µM (MCF7 [3]) [%] | Stability (T47D [4]) [%] | Drug uptake (MCF7 [5]) | IC50 (T47D [6]) [nM] | IC50 (MCF7 [7]) [nM] | half-life at 1 µM [8] [h] | inhibition of growth at 1 µM (T47D [9]) [%] | viability at 0.1 µM (MDA-MB-231) [%] | Ratio IC50 (MCF7 [10]) | Ratio IC50 (MCF7 [11]) | inhibition of growth at 0.1 µM (T47D [12]) [%]
1 | CC/C(=C(/c1ccc(OCCN(C)C)cc1)c1ccc(B(O)O)cc1)c1ccccc1 | inactive | 75 | 30.4 | 51 | 20.9 | Active | 228 | 42 | 96 | 54 |  |  |  | 
2 | CC/C(=C(\c1ccccc1)c1ccc(OCCN(C)C)cc1)c1ccccc1 [TAMOXIFEN] |  | 52 |  | 18 |  |  |  |  |  |  | > 95 |  |  | 
3 | CC/C(=C(/c1ccc(OCCN(C)C)cc1)c1ccc([B-](F)(F)F)cc1)c1ccccc1.[K+] | inactive | 76 |  | 59 |  | Active | 260 | 6.26 | 84 | 50 |  |  |  | 
4 | CC/C(=C(/c1ccc(OCCN(C)C)cc1)c1ccc(B2OC(C)(C)C(C)(C)O2)cc1)c1ccccc1 | inactive | 63 |  | 52 |  | Active | 144 | 148 | 89 | 60 |  | 0.2 |  | 
5 | CCC(=C(c1ccc(O)cc1)c1ccc(OCCN(C)C)cc1)c1ccccc1 |  | 63 |  | 56 |  | Active | 210 | 29.1 |  |  | > 95 |  | 30 | 51
